In ChEMBL document CHEMBL4138240, “Structure-guided design, synthesis and evaluation of oxazolidinone-based inhibitors of norovirus 3CL protease” (Eur J Med Chem, 2018) one finds IC50, EC50 and CC50 data, which are given here for ten compounds.

Data set [1] can be described thus: Inhibition of Norovirus 3CL protease using Edans-DFHLQ/GP-Dabcyl as substrate preincubated for 30 mins followed by substrate addition measured for 1 hr by FRET assay. Summed up:
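Protease preincubated at 37 °C for 30 min with serially diluted compound (up to 100 μM) or DMSO in assay buffer: 20 mM HEPES pH 8, 200 mM NaCl, 0.4 mM EDTA, 60% glycerol, 6 mM DTT. Substrate was then added. Fluorescence (ex 360/em 460 nm) was read for 1 h, with no-protease background subtracted. IC50 came from variable-slope dose-response fits.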

Another data set has as its system Norovirus. The data set is described as follows: Antiviral activity against Norovirus replicon infected in human HG23 cells assessed as inhibition of viral RNA replication after 48 hrs by qRT-PCR method. In kind it is functional, organism-based. The method in brief:
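HG23 cells carrying the NV replicon, confluent or semi-confluent, were given medium with compound (up to 100 μM) or DMSO (<0.1%) for 48 h. Total RNA was then extracted and viral genome quantified by real-time qRT-PCR. EC50 was derived from curve fitting.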
On the technique in general: In antiviral work, replicon cells carry a viral genome segment that copies itself.

The nature of data set [2]: Cytotoxicity against human HG23 cells after 72 hrs by crystal violet staining-based assay. In kind it is cell-based.

As usually defined, the IC50 is the concentration that inhibits the measured activity by half. For orientation: EC50 means the concentration needed to bring the measured effect to its halfway point. With `CC(C)C[C@@H](C(=O)N[C@@H](C[C@@H]1CCNC1=O)C(O)S(=O)(=O)O)N1CC(Cc2cccc(Cl)c2)OC1=O` (stereo in doubt; 12A), in data set [1], the IC50 was 8.2 µM. Besides, in the data set with Norovirus (Norovirus, HG23, 48 h), the EC50 was found to be 12.3 µM.

By CC50 is commonly meant the concentration giving 50% cytotoxicity. Read a low CC50 as harm at low concentration. As for `CC(C)C[C@@H](C(=O)N[C@@H](C[C@@H]1CCNC1=O)C(O)S(=O)(=O)O)N1CC(Cc2cccc(Cl)c2)OC1=O` (stereo in doubt; 12B), in data set [1], the IC50 is 13.2 µM. The compound also yielded a CC50 at 72 h in data set [2] greater than 100 µM. Also, the EC50 with Norovirus was 17.5 µM.

In data set [1], `CC(C)C[C@@H](C(=O)N[C@H](C=O)C[C@@H]1CCNC1=O)N1CC(Cc2cccc(Cl)c2)OC1=O` (stereo in doubt; 8B) registered an IC50 of 15.3 µM. Also, the CC50 at 72 h in data set [2] is greater than 100 µM. The EC50 in the data set with Norovirus worked out at 15.3 µM.

Compound `CC(C)C[C@@H](C(=O)N[C@H](C=O)C[C@@H]1CCNC1=O)N1CC(COCc2cccc(Cl)c2)OC1=O` (mixture of isomers) yielded an IC50 in data set [1] of 8.1 µM. In data set [2], this compound had a CC50 at 72 h greater than 100 µM. In addition, the EC50 in the data set with Norovirus (Norovirus, HG23, 48 h) was found to be 14.8 µM.

Consider `CC(C)C[C@@H](C(=O)N[C@H](C=O)C[C@@H]1CCNC1=O)N1CC(Cc2cccc(Cl)c2)OC1=O` (stereo in doubt; 8A), for which, in data set [1], the IC50 came to 7.3 µM. Further, the EC50 in the data set with Norovirus (Norovirus, HG23, 48 h) was found to be 11.5 µM.

Turning to `O=C[C@H](C[C@@H]1CCNC1=O)NC(=O)[C@H](CC1CCCCC1)N1CC(Cc2cccc(Cl)c2)OC1=O` (mixture of isomers), the IC50 in data set [1] is 13.5 µM. The CC50 at 72 h in data set [2] stood at 55.2 µM. In addition, the EC50 in the data set with Norovirus (Norovirus, HG23, 48 h) amounted to 6.7 µM.

On to `CC(C)C[C@@H](C(=O)N[C@@H](C[C@@H]1CCNC1=O)C(O)S(=O)(=O)O)N1CC(COc2cccc(Cl)c2)OC1=O` (mixture of isomers), for which the IC50 in data set [1] is 8.5 µM. The CC50 at 72 h in data set [2] is greater than 100 µM. Moreover, in the data set on Norovirus (Norovirus, HG23, 48 h), the EC50 is 7.6 µM.

In data set [1], `CC(C)C[C@@H](C(=O)N[C@@H](C[C@@H]1CCNC1=O)C(O)S(=O)(=O)O)N1CC(COCc2cccc(Cl)c2)OC1=O` (mixture of isomers) showed an IC50 of 10.6 µM. For the same compound, in data set [2], the CC50 at 72 h is greater than 100 µM. Moreover, the EC50 with Norovirus (Norovirus, HG23, 48 h) came to 17.3 µM.

In data set [1], `O=C1NCC[C@H]1C[C@H](NC(=O)[C@H](CC1CCCCC1)N1CC(Cc2cccc(Cl)c2)OC1=O)C(O)S(=O)(=O)O` (mixture of isomers) showed an IC50 of 15.1 µM. Also, the CC50 at 72 h in data set [2] is 46.1 µM. Moreover, the EC50 with Norovirus (Norovirus, HG23, 48 h) came to 8.1 µM.

`CC(C)C[C@@H](C(=O)N[C@H](C=O)C[C@@H]1CCNC1=O)N1CC(COc2cccc(Cl)c2)OC1=O` (mixture of isomers): half-maximal inhibition in data set [1] (IC50) was put at 3.8 µM. The same compound showed a CC50 at 72 h in data set [2] greater than 100 µM. For the same compound, the EC50 in the data set with Norovirus (Norovirus, HG23, 48 h) was found to be 8.2 µM.
